Assay outcomes deposited in PubChem BioAssay by Johns Hopkins Ion Channel Center.
A selection: hits, their analogues and other compounds. The true share with any hit is near 3.5%.
RGS4 act – RGS4 potentiation or activation; HEK293 M3R/inducible RGS4, carbachol calcium flux Fluo4; stronger effect = lower value; 310,000 tested, 0.92% active; AID 463111; B-score at 10 µM;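 active means B-score of the integrated calcium signal more than 4 SD below the library mean, with starting fluorescence not abnormally high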;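 further: negative B-score means reduced calcium response which marks RGS4 activation or potentiation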
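System: HEK293 FlpIn-TREx cells, stable M3R, doxycycline-inducible RGS4. Timing: overnight RGS4 induction, 30 min dye load 37 °C, 20 min compound RT. Also added: carbachol, ECmax concentration. Measured by: Fluo4 fluorescence kinetic imaging of calcium. Evaluation: integrated calcium ratio converted to B score.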
MrgX1 antagonist – human MrgX1 receptor antagonism, primary screen; Q96LB2; MRGX1-HEK293 calcium flux, Fluo-4, BAM8-22 antagonism; stronger effect = lower value; 310,000 tested, 1.3% active; B-score at 10 µM;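 active means calcium-response B-score plate-corrected more than 3 library SD below zero, starting fluorescence within 5 deviations, no agonist response on first addition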;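 further: peak minus trough fluorescence over baseline after final BAM8-22 challenge near maximal dose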
Target sequence (Q96LB2 whole entry, looked up): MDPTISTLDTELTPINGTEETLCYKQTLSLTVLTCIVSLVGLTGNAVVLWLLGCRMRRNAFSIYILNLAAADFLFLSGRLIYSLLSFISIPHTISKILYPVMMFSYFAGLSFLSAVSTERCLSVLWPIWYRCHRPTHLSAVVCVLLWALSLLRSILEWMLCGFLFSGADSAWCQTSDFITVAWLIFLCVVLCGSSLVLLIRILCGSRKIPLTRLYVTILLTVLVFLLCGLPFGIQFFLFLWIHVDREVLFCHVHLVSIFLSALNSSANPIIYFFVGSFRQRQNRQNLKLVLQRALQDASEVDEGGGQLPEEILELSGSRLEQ
MrgX1 PAM – human MrgX1 positive allosteric modulation, primary screen; Q96LB2; MrgX1-HEK293, Fluo-4 calcium flux, FDSS; stronger effect = higher value; B-score at 10 µM; 310,000 tested, 0.63% active; AID 588675;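 active means plate-corrected calcium response at least 3 library SD above typical, normal starting fluorescence, not activating the receptor alone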;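 further: compound read alongside a low EC10 to EC30 dose of BAM8-22 agonist; peak minus trough fluorescence over baseline measured at the second addition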
RGS4 inh – human RGS4 inhibition; P49798; HEK293 M3R/RGS4 inducible, Fluo-4 calcium flux; stronger effect = higher value; triggered by carbachol at its EC20; B-score at 10 µM; 310,000 tested, 0.45% active;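 active means B-score, a plate-corrected calcium signal, over three deviations above library mean, with baseline fluorescence within five deviations of library mean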;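 further: RGS4 expression induced by doxycycline in cells with stable M3 receptor; B-score is computed from the integrated fluorescence ratio over baseline after carbachol; higher B-score means a larger calcium signal and so more RGS4 inhibition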
Target sequence (P49798 whole entry, looked up): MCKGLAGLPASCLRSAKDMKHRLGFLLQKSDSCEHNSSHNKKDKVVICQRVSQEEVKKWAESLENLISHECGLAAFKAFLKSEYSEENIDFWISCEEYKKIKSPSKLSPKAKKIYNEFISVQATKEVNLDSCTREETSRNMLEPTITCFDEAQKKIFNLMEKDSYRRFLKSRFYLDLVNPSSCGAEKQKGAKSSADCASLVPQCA
MrgX1 ag – agonists of human MrgX1 receptor | Q96LB2 | MrgX1-HEK293 cells, Fluo-4 calcium fluorescence, agonist mode; stronger effect = higher value | B-score at 10 µM | 310,000 tested, 0.44% active;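 active means calcium response B-score plate-corrected fluorescence ratio at least 3 library SD, with starting fluorescence B-score inside 5 SD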
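Test system: HEK293 cells stably expressing human MrgX1 receptor; amount: 15,000 cells per well; doses: compound delivered in addition one of three; times: overnight plating before 1 h dye loading; detection: Fluo-4 NW calcium-flux fluorescence, kinetic read; read-out basis: B-scored fluorescence response ratio; controls: positive and negative controls per plate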
RGS4 inh valid – validation of RGS4 inhibitors; shares compounds with RGS4 inh; HEK293 M3R/RGS4, carbachol calcium Fluo-4 fluorescence; carbachol added at its EC20; 0 = buffer wells, 100 = carbachol control; calcium response, % at 10 µM; 1,700 tested, 65% active; AID 492999;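 active means duplicate-averaged calcium response above the buffer-only control mean plus 5 SD of those controls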;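 further: integrated fluorescence ratio F max minus min over baseline F0; higher response in RGS4-induced cells means RGS4 inhibition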
M3R Ca ctr – non-induced cell nonspecific activity of RGS4 inhibitors. AID 493000. activity (percent), % at 10 µM. 1,900 tested, 20% active. shares compounds with RGS4 inh. HEK293 M3R non-induced, carbachol calcium Fluo-4; submaximal (EC20) carbachol stimulus; buffer wells 0%, carbachol control wells 100%; call rule not given here;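 further: RGS4 induction absent so cells express M3R without RGS4; higher means more calcium signal and flags a non-specific hit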
M3R basal Ca ctr – signal in non-induced cells without carbachol, RGS4 inhibitor counter-screen; calcium response (agonist-mode artifact), % at 10 µM; HEK293 M3R/RGS4 non-induced, Fluo-4 calcium, no carbachol; normalised: buffer wells 0%, carbachol wells 100%; 1,900 tested, 22% active; shares compounds with RGS4 inh; AID 493001;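 active means duplicate-averaged calcium rise in uninduced cells above buffer wells' mean plus 5 SD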
Numbers stand for hits; – = inactive; · = not tested or not shown.

SMILES	RGS4 act	MrgX1 antagonist	MrgX1 PAM	RGS4 inh	MrgX1 ag	RGS4 inh valid	M3R Ca ctr	M3R basal Ca ctr
CCCN1C(=O)/C(=C/c2nc3ccccc3c(=O)[nH]2)c2cc(C)ccc21	–	–	–	9.49	–	26.5%	57.5%	–
O=c1c2cc(Cl)cc(Cl)c2nc2n1CCC2	–	–	–	–	–	·	·	·
O=C1C2C3C=CC(C4CC34)C2C(=O)N1CCCCN1CCN(c2ccc(F)cc2)CC1 (stereo not drawn)	–	–	–	–	–	·	·	·
c1ccc(Nc2nc(N3CCCCC3)nc(N3CCNCC3)n2)cc1	–	–	–	–	–	–	–	15.5%
CCOc1ccc(/C=N/NC(=O)c2nnn(-c3nonc3N)c2-c2ccc(OCC)cc2)cc1	–	–	–	–	–	–	–	–
N#Cc1c(Cl)c(Cl)c2nnc(-c3ccc(Br)cc3)n2c1Cl	–	–	–	6.01	–	8.0%	–	11.0%
COc1ccc(C)cc1NS(=O)(=O)c1ccc(NC(=O)CN(c2cc([N+](=O)[O-])ccc2C)S(C)(=O)=O)cc1	–	–	–	–	–	·	–	–
Fc1cc2[nH]c(=S)[nH]c2c(Br)c1N1CCSCC1	–	–	–	–	–	·	·	·
CCC(=O)Nc1nonc1-c1nc2ccccc2n1Cc1ccccc1	–	–	–	–	–	·	·	·
Cc1cc(C)c(Cn2ncn(-c3ccc(Br)cc3)c2=O)c(C)c1	–	–	–	–	–	·	·	·
COc1ccc(O)c(C(=O)C2c3ccccc3C(=O)N2c2ccc(C)cc2)c1 (stereo not drawn)	–	–	–	–	–	·	·	·
Cc1nnnn1/C(=C\c1ccccc1)C(=O)OCC(=O)NC1CCCCC1	–	–	–	6.4	–	12%	–	9.0%
CCOc1cccc(-c2c(C(=O)N/N=C/c3ccncc3)nnn2-c2nonc2N)c1	–	–	–	–	–	–	–	–
Cc1ccc(N(CC(=O)NCc2ccc3c(c2)OCO3)S(=O)(=O)c2c(C)noc2C)cc1	–	–	–	–	–	·	·	·
CN1C/C(=C/c2ccncc2)C(=O)/C(=C/c2ccncc2)C1	–	–	–	20.6	–	80.0%	–	–
CCSc1n[nH]c2nc3c(c(=O)n12)C1(CCCC1)Cc1ccccc1-3	–	–	–	–	–	·	–	–
CN1CCN(NC(=O)c2cc(Br)ccc2Cl)CC1	–	–	–	–	–	·	·	·
O=C(Nc1ccc(S(=O)(=O)N2CCOCC2)cc1)C1CCN(S(=O)(=O)c2ccccc2)CC1	–	–	–	–	–	·	·	·
Oc1c(Br)cc(Br)cc1C=Nc1ccc2c(c1)OCO2	–	–	–	–	–	–	–	48.0%
COc1ccc(CCNC(=O)CN2C(=O)COc3ccc(S(=O)(=O)N4CCOCC4)cc32)cc1OC	–	–	–	–	–	·	·	·
CC1(C)CC(=O)c2c(O)cc(OCC(=O)Nc3ccc(S(N)(=O)=O)cc3)cc2O1	–	–	–	–	–	·	·	·
Cc1ccccc1NC(=O)C(=Cc1ccc(C(=O)O)cc1)C(=O)Nc1ccccc1C	–	·	·	10	·	53%	–	–
COc1cccc(/C=N/NC(=O)CSc2ccccc2C)c1O	–	–	–	5.94	–	64.5%	–	–
Nc1nonc1-c1nc2ccccc2n1CC(=O)O	–	–	–	–	–	·	·	·
COc1ccc(OC)c(C(C)NC(=O)c2ccc(Br)cc2)c1 (stereo not drawn)	–	–	–	–	–	·	·	·
SMILES	RGS4 act	MrgX1 antagonist	MrgX1 PAM	RGS4 inh	MrgX1 ag	RGS4 inh valid	M3R Ca ctr	M3R basal Ca ctr
O=C1Nc2cc(C(F)(F)F)ccc2N2CCCCC12 (stereo not drawn)	–	–	–	–	–	·	·	·
COc1cc(/C=C2\SC(=S)N(NS(=O)(=O)c3ccc(C)cc3)C2=O)cc(OC)c1OC	–	–	–	–	–	·	·	·
C=COc1ccc(N2C(=O)c3ccccc3OC2C)cc1 (stereo not drawn)	–	–	–	–	–	·	·	·
Cc1occc1C(=O)NNC(=O)c1ccccc1[N+](=O)[O-]	–	–	–	–	–	·	·	·
Cc1nn(-c2ccccc2)c(C)c1/C=N/NC(=O)CSc1nc2ccccc2c(=O)n1-c1ccc(Br)cc1	–	–	–	–	–	·	·	·
Cc1ccc(/C=C/C(=O)c2ccccc(=O)c2O)c(C)c1	–	–	–	–	–	·	–	34.0%
Cc1cc(NS(=O)(=O)c2ccc(Nc3nc(-c4ccc(C)c(C)c4)cs3)cc2)no1	–	–	–	–	–	–	34%	–
N#Cc1c(-c2ccco2)cc(C2CC2)nc1N	–	–	–	5	–	5.0%	–	–
CCOC(=O)Cn1cc(/C=C/[N+](=O)[O-])c2ccccc21	–	–	–	17.1	33.2	56.0%	61.0%	14.5%
COC(=O)c1nn(C23CC4CC(CC(C4)C2)C3)c2c1C(=O)N(c1ccc(Br)cc1)C2=O	–	–	–	5.9	–	7.5%	–	–
Cc1ccc(O)c(-c2cc(-c3ccccc3[N+](=O)[O-])[nH]n2)c1	–	–	–	8.6	–	12%	–	18%
O=C1ON=C(c2ccccc2)/C1=C/c1ccc(O)c(O)c1	–	–	–	5.7	–	26%	–	53%
Cc1[nH]c(C)c(S(=O)(=O)N(Cc2ccccc2)C(C)(C)C)c1C(=O)N1CCCC1	–	–	–	–	–	·	·	·
COc1ccc(S(=O)(=O)NNC(=O)C23CC4CC(CC(C4)C2)C3)cc1[N+](=O)[O-]	–	–	–	–	–	·	·	·
Cc1cc(N=Nc2ccccc2)c(NCC(O)C(O)C(O)CO)cc1C (stereo not drawn)	–	–	–	9.6	–	36%	38%	–
COc1cccc(C(c2c(C)[nH]n(-c3ccccc3)c2=O)c2c(C)[nH]n(-c3ccccc3)c2=O)c1O	–	–	–	–	–	·	·	·
CC(=O)Nc1cccc(-c2csc(Nc3ccc(Cl)cn3)n2)c1	–	–	–	–	–	·	·	·
Cc1cc(NCCN2CCOCC2)n2c(nc3ccccc32)c1C#N	–	–	–	–	–	·	·	·
Cn1c(CNC(=O)CCNC(=O)c2ccccc2F)cc(=O)n(C)c1=O	–	–	–	–	–	·	·	·
COC(=O)CCCC1=CC2=C(c3ccccc3)C(=O)C(C)(OC(=O)C3CCCC3)C(=O)C2=CN1C1CC1 (stereo not drawn)	–	–	–	–	–	·	·	·
COc1cc(/C=C/C(=O)c2c(O)ccc3c(C)cc(=O)oc23)ccc1O	–	–	6.7	–	–	·	–	–
OC(CNCC(c1ccc(Cl)cc1Cl)c1c[nH]c2ccccc12)c1ccccc1 (stereo not drawn)	–	–	–	4.9	–	17%	–	14%
